# High-throughput results (PubChem BioAssay)
# In the library only some 0.41% were active in any assay of this set; here they are far more common.
# S1P3 antagonist – S1P3 (human) receptor antagonism; inhibition, % at 4.98 µM; Q99500; AID 485; 170,000 compounds, 0.27% hits; CHO S1P3 NFAT-BLA reporter, FRET fluorescence, antagonist mode;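 active = inhibition above the plate cutoff, the mean inhibition of test wells on that plate plus 3 SD, cut at about 28% in these data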;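 also: cells challenged with S1P at its EC80 of 0.8 µM; blue over green emission ratio from cleaved BLA substrate after 4 h stimulation; 0% = S1P-stimulated wells and 100% = unstimulated DMSO-only wells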
# Target sequence (Q99500 whole entry, looked up): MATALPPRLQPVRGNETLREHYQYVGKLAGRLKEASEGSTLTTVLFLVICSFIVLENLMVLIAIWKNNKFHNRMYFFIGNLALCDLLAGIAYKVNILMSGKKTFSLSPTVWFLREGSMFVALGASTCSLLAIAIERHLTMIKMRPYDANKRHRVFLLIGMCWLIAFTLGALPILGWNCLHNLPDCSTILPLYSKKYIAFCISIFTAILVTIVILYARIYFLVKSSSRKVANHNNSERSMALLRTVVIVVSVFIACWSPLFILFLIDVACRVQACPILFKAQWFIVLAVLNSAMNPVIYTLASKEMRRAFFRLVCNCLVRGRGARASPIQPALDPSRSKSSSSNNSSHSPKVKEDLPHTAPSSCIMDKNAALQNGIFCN
# T cell modulator – T cell immune modulation candidate. 2C CD8+ T cell-vesicle binding, flow cytometry; hits give low values. response (vesicle binding), % at 7 µM. 330,000 compounds, 0.068% hits;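 active = response, share of CD8 T cells binding vesicles, and their 90th percentile fluorescence all below set limits, cut at about 80% in these data, passing the limit was not always enough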;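 also: values below 100% mean blocked vesicle binding to the CD8+ T cells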
#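 Assay system – 2C mouse CD8+ T cells · Also added – QL9-loaded Drosophila micro-vesicles · Timing – Cell–vesicle co-incubation 1.5 h at 37 °C, staining 20 min on ice · Signal – flow cytometry of vesicle-bound cells · Measure – percent CD8+ FL2 mean versus row control · Controls – Peptide-free naked vesicles (low) and QL9 vesicles with 0.7% DMSO vehicle (high)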
# Yeast superoxide – yeast age-related superoxide inhibition as caloric restriction mimetic. S. cerevisiae aged cells, superoxide DHE fluorescence; hits give low values. 330,000 compounds, 0.18% hits. superoxide response (% of plate mean), % at 10 µM. AID 2690;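 active = superoxide response under a set limit, about three screen SD below normal, cut at about 65% in these data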;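 also: yeast aged for seven days with compound at 30 °C before DHE staining; 100% = average MFI of all compound-treated wells on the plate with controls excluded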
# Starred values were filed as active, the others as inactive; i = inactive; nt = no result given.
SMILES,S1P3 antagonist,T cell modulator,Yeast superoxide
O=C(CN1CCC(C(=O)c2ccc3c(c2)OCCO3)CC1)Nc1ccccc1C(F)(F)F,nt,434,114
Cc1ccc(/C=N/NC(=O)c2nnn(-c3nonc3N)c2CSc2ccccc2)cc1,5,828,81
COc1cc(CNc2ncnc3c2[nH]c2ccc(C)cc23)cc(OC)c1,14,i,106
COCCNC(=O)C12CC3CC(CC(Cl)(C3)C1)C2,2,709,85
COc1ccc(C(=O)NNC(=S)NC(=O)c2ccco2)cc1,nt,307,126
O=C(Cc1nnc(NC(=O)c2ccccc2)s1)N/N=C/c1ccco1,-21,0.0*,97
COc1ccccc1C(=O)n1nc(-c2ccco2)nc1SC,-10,28*,100
Cc1noc(C)c1NC(=O)Nc1ccc2c(c1)C(=O)N([C@H](C)CO)C[C@H](C)[C@@H](CN(C)S(=O)(=O)c1c(C)noc1C)O2,nt,361,100
CC1CCC2(CC1)NC(=O)N(CC(=O)N1c3ccccc3CC1C)C2=O (stereo not given),nt,276,77
Cc1[nH]c2ccccc2c1Cc1nnc(SCC(N)=O)o1,82*,228,109
CC(=O)Nc1ccc(Nc2cc(C)c3ccccc3n2)cc1,nt,190,100
C=CS(=O)(=O)c1ccc(Oc2ccc(S(=O)(=O)C=C)cc2)cc1,100*,311,133
Cn1c(=O)c2c(nc(NCc3ccccc3)n2Cc2ccc(F)cc2)n(C)c1=O,15,nt,nt
CCOC(=O)c1[nH]c2ccccc2c1NC(=O)CC,55*,728,95
COc1ccc(-c2cc(CNS(=O)(=O)c3ccc(NC(C)=O)cc3)on2)cc1,nt,0.0*,119
FC(F)c1nc2ccccc2[nH]1,-13,254,120
CCCNC(=O)/C=C/c1ccc(C(C)C)cc1,8,293,115
CC[C@]12c3[nH]c4cc(-c5ccco5)ccc4c3CCN1C(=O)[C@@H](CC(=O)NCCCn1ccnc1)C[C@@H]2C(=O)N1CCN(C(=O)C2CC2)CC1,nt,nt,121
COc1ccc(CC(C)N2CCN(Cc3ccccc3)CC2)cc1OC (stereo not given),nt,257,110
C(=C\c1ccc2ccccc2n1)/c1ccccc1,-1,368,85
Cc1ccc2[nH]c3c(NCc4ccco4)ncnc3c2c1,59*,i,81
Cc1ccc(-n2c(Cc3cccn3C)nnc2SCC(=O)Nc2nnc(C)s2)cc1,-28,237,112
CCCNc1nc2c(c(=O)n(C)c(=O)n2C)n1Cc1ccc(F)cc1,85*,316,89
COc1cccc(CN2CCN(S(=O)(=O)c3ccc(Cl)s3)CC2)c1,nt,0.0*,101
Cc1cc(C)nc(SCC(=O)NNC(=O)c2ccccc2C)n1,-8,217,65*
SMILES,S1P3 antagonist,T cell modulator,Yeast superoxide
O=C(CN1CCN(c2ccc(F)cc2)CC1)Nc1ccccc1Br,nt,159,98
CCN(CC(=O)Nc1ccc(NC(C)=O)cc1)C(=O)c1cccc(-n2cccc2)c1,nt,453,98
O=C(CSc1n[nH]c(-c2ccncc2)n1)c1ccccc1,72*,473,90
CN(CC1CCOCC1)C(=O)CC1C(=O)NCCN1CC(c1ccccc1)c1ccccc1 (stereo not given),nt,317,87
Cc1cc(C(=O)CCC(=O)N(C)CC(=O)Nc2c(Cl)cccc2Cl)c(C)s1,nt,412,104
O=C(C[n+]1ccccn1)c1ccccc1,nt,300,102
NS(=O)(=O)c1ccc(Oc2ccc(S(N)(=O)=O)cc2)cc1,-7,499,105
Cc1nn(C)c(C(=O)N/N=C/c2ccc(Br)cc2)c1Cl,8,322,61*
Cc1cc(C)c(NC(=O)CN2CCN(C)CC2)c(C)c1,79*,244,94
Cc1ccc(S(=O)(=O)N2C[C@@H]3CCCC[C@@H]3[C@@H](C)[C@H]2CC(=O)c2ccccc2)cc1,nt,nt,89
CCN1CCN(c2ccc(S(=O)(=O)N3CCCCC3)cc2NC(=O)c2cccc(C)c2[N+](=O)[O-])CC1,nt,49*,87
CCCOc1ccc(N2C(=O)CC(N(Cc3ccco3)C(=O)CC)C2=O)cc1 (stereo not given),-15,355,98
CC12CCC(=O)N1C(C(=O)Nc1ccc(F)c(Cl)c1)CS2 (stereo not given),nt,301,97
COc1cc(/C=C2\CC/C(=C\c3cc(OC)c(OC)c(OC)c3)C2=O)cc(OC)c1OC,-19,212,96
COc1ccccc1C(=O)NC(C(=O)NCCc1nc2ccccc2[nH]1)=C(C)C,nt,435,114
CCOc1ccc(NS(=O)(=O)c2ccc(SC)cc2)cc1,-11,801,100
